Activity calls are given as the source filed them.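 Rule for the calls: active = IC50 at or below 10 µM; inactive = IC50 above 10 µM.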
Each compound was assayed on E. coli V66 + mutant T4 phage, OD growth (assay: growth suppression of RecBCD+ V66 E. coli with mutant T4, dose response, counter-screen for AddAB inhibitor project, absorbance, round 2 (AID 651944)).
Outline: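 assay system = recBCD+ Escherichia coli strain V66 challenged with mutant T4 phage | schedule = compound preincubation 60 min, then phage 18 h, 37 °C | compound = 10-point threefold dilution series, top nominal 118.6 µM | benchmarks = high control ciprofloxacin, low control DMSO | signal = absorbance at 600 nm | replicates = triplicate | measure = IC50 from four-parameter curve fit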
With `CCn1cc(C(=O)O)c(=O)c2cnc(N3CCN(C(=S)NCc4ccccc4)CC3)nc21` the IC50 was > 119 µM (inactive). With `CCn1cc(C(=O)O)c(=O)c2cnc(N3CCN(C(=S)Nc4ccc(Cl)cc4)CC3)nc21` the IC50 was 80.9 µM (inactive). With `CCn1cc(C(=O)O)c(=O)c2cnc(N3CCN(C(=S)Nc4cccc(C(F)(F)F)c4)CC3)nc21` the IC50 was 77.8 µM (inactive). For `CCn1cc(C(=O)O)c(=O)c2cnc(N3CCN(C(=S)NC(=O)c4cccc(C)c4)CC3)nc21`, the IC50 was > 39.5 µM (inactive). With `CCn1cc(C(=O)O)c(=O)c2cnc(N3CCN(C(=S)Nc4ccccc4OC)CC3)nc21` the IC50 was > 119 µM (inactive). In the case of `CCn1cc(C(=O)O)c(=O)c2cnc(N3CCN(C(=S)Nc4ccccc4F)CC3)nc21`, the IC50 is reported as > 119 µM (inactive).

Source: PubChem BioAssay AID651944 (The Scripps Research Institute Molecular Screening Center, 2012)
